The record followed here is the RNAGym collection of RNA variant scans (doi:10.1126/science.aae0568).

This sample holds only a part of the variants without activity. A value given as a limit tells only on which side of the number the result lay.

B1: tRNA (parent)
chain: GUUCCGUUGGCGUAAUGGUAACGCGUCUCCCUCCUAAGGAGAAGACUGCGGGUUCGAGUCCCGUACGGAACG

Variants of B1 are the subject of the series. Description: yeast fitness relative to wild type (ratio to wild type); higher = fitter; tRNA-Arg(CCU), competitive growth, 37 C, YPD. The method, boiled down: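 Genotype frequency changes were the basis for Darwinian fitness relative to wild type. The frequencies came from 100-nucleotide paired-end sequencing of gene amplicons from the start population and each end population of pooled yeast strains with tRNA-Arg(CCU) gene variants at the native locus. Competition ran in YPD at 37°C for 24 hours in six replicates, genotypes needed ≥ 100 starting reads, and estimates < 0.5 were set to 0.5.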
Take GUUGCGUUGGCGUAAUAGUAACGCGUCUCCCUCCUAAGGAGAAGACUGCGAGUUCGAGUCCCGUAUGGAACG: the yeast fitness is no more than 0.5.
Next, GUUGCGUUGGCGUAAUAGUCACGCGUCUCCCUCCUAAGGAGAAGACUGCGGGUUCGAGUCUCGUACGGAACG: no more than 0.5; GUUGCGUUGGCGUAAUGCUAACGCGUCUCCCUCCUAAGGAGAAGACUGCGGGUUCGAGUCCCGUACGCAACG: 0.636.
Next, GUUGCGUUGGCGUAAUAGUAACGCGUCUCCCUCCUAAGGAGAAGACUGCGGAUUCGAGUCCCGUACGGAACG: no more than 0.5.
Then GUUGCGUUGGCGUAAUGGUAACGCGUCUCCCUCCUAAGGACAAGACUGCGGGUUCGAGUCCCGUACGGAACG, with 0.834; and GUUGCGUUGGCGUAAUGCUAACGCGUCUCCCUCCUAAGGAGAAGACUGCGGGUUCGAGUCCGGUACGGAACG, with no more than 0.5.
As for GUUGCGUUGGCGUAAUGGUAACGCGUCUCCCUCCUAAGGAGAAGACUCCGGGUUCGAGUCCCGUACGGAACG, the yeast fitness was determined as 0.822.
Then GUUGCGUUGGCGUAAUGGUAACGCAUCUCCCUCCUAAGGAGAAGACUGCGGGUUCGAGUGCGGUACGGAACG, with 0.57; and GUUGCGUUGGCGUAAUAGUAACGCGUCUCCCUCCUGAGGAGAAGAUUGCGGGUUCGAGUCCCGUACGGAACG, with no more than 0.5; and GUUGCGUUGGCGUAAUAGUAACGCGUCUCCCUCCUAAGGAGAAGACUGCGGGUUCGAGUCCCGUACGGAGCG, with 0.567.
Regarding GUUGCGUUGGCGUAAUGGUAACCCGUCUCCCUCCUAAGGAGAAGACUGCGGGUUCGAGUGCCGUACGGAACG, the yeast fitness was no more than 0.5.
As for GUUGCGUUGGCGUAAUGGUAACGCGUCUCCCUCCUAAAGAGAAGACUGCGGGUUCGAGUCCCGUAUGGAACG, the yeast fitness is no more than 0.5.
Then GUUGCGUUGGCGUAAUGGUAACCCGUCUCCCUCCUAAGGAGAAGACUGCGGGUUCGAGUCCCGUACCGAACG, with no more than 0.5.
Regarding GUUGCGUUGGCGUAAUAGUAACGCGCCUCCCUCCUAAGGGGAAGACUGCGGGUUCGAGUCCCGUACGGACCG, the yeast fitness is 0.793.
Then GUUGCGUUGGCGUAAUGGUAACCCGUCUCCCUCCUAAGGAGAAGACUGCGGGUUCGAGUCUCGUACGGAACG, with no more than 0.5; and GUUGCGUUGGCGUAAUGCUAACGCGUCUCCCUCCUAAGGAGAAGACUGCGGGUUCGAGUCCCAUACGGAACG, with no more than 0.5.
Next, GUUGCGUUGGCGUAAUAGUAACGCGUCUCCCUCCUAAGGAGAAGACUGCGGGUUCGAGUCCCGUAUGGAACG: 0.596; GUUGCGUUGGCGUAAUGCUAACGCGUCUCCCUCCUAAGGAGAAGAGUGCGGGUUCGAGUCCCGUACGGAACG: no more than 0.5; GUUGCGUUGGCGUAAUGCUAACGCGUCUCCCUGCUAAGGAAAAGACUGCGGGUUCGAGUCCCGUACGGAACG: no more than 0.5.
Next, GUUGCGUUGGCGUAAUGAUAACGCGUCUCUCUCCUAAGGAGAAGACUGCGGGUUCGAGUGCCGUACGGAACG: 0.515; GUUGCGUUGGCGUAAUGAUAACGCGUCUCUCUCCUAAGGAGAAGACUGCGGGUUCGAGUCCCGUACGGAACG: 0.57.
As to GUUGCGUUGGCGUAAUGGUAACGCGUCUCCCUCCUAAGGAGAAGACUCCGCGUUCGUGUCCCGUACGCAACG, the yeast fitness was determined as 0.55.
Regarding GUUGCGUUGGCGUAAUGCUAACGCGUCUCCCUCCUAAGGAGAAGACUGCGGGUUCGAGUCCCGUACGGACCG, the yeast fitness came out at 0.508.
In the case of GUUGCGUUGGCGUAAUGGUAACGCAUCUCCCUCCUAAGGAGAAGACUGCGGGUGCGAGUCCCGUACGGAACG, the yeast fitness was no more than 0.5.
Next, GUUGCGUUGGCAUAAUGGUAACGCGUCUCCCUCCUAAGGAGAUGCCUGCGGGUUCGAGUCCCGUACCGAACG: no more than 0.5; GUUGCGUUGGCGUAAUGCUAACGCGUCUCCCUCCUAAGGAGAAGACUGCGGGUUCGUGUCCCGUACGGAACG: no more than 0.5.
Then GUUGCGUUGGCGUAAUGGUAACGCGUCUCCCUCCUAAGAAGAAGACUGCGGGUUCGAGUCCCGUUCGGAACG, with 0.576.
Then GUUGCGUUGGCGUAAUGGUAACGCGUCUCCCUCCUAAGAAGAAGACUGCGGGUUCGAGUCCCGUCCGGAACG, with no more than 0.5; and GUUGCGUUGGCCUAAUGGUAACGCGUCUCCCUCCUAAGGGGAAGACUGCGGGUUCGAGUCCCGUACGGAACG, with no more than 0.5.
For GUUGCGUUGGCGUAAUCGUAACGCGUCUCCCUGCUAAGGAGAAGACUGCGGGUUCGAGUCCCGUACGGAACG, the yeast fitness was no more than 0.5.
As for GUUGCGUUGGCGUAAUCGUAACGCGUCUCCCUCCUAUGGAGAAGACUGCGGGUUCGAAUCACGUACGGAACG, the yeast fitness is no more than 0.5.
Then GUUGCGUUGGCGUAAUGGUAACACGUCUGCCUCCUACGGAGAAGACUGCGGGUUCGAGUCCCGUACGGAACG, with 0.651.
Next, GUUGCGUUGGCGUAAUGCUAACGCGUCUCACUCCUAAGGAGAAGACUGCGGGUUCGAGUCCCGUACGGAACG: no more than 0.5.
Next, GUUGCGUUGGCGUAAUGGUAACGCGUCUCCCUCCUAAGAAGAAGACUGCGGGAUCGAGUCCCGUACGGAACG: no more than 0.5.
For GUUGCGUUGGCGUAAUGCUAACGCGUCUCCCUCCUAAGGAGAAGACUGCGGGUUCGAGUCCCGUACGGAACG, the yeast fitness amounted to 0.599.
Next, GUUGCGUUGGCGUAAUAGUAACGCGUCUUCCUCCUAAGGAGAAGACUGCGGGUUCGAGUCCCGUAUGGAACG: no more than 0.5; GUUGCGUUGGCUUCAUGGUAACGCGUCUCCCUCCUAAGGAGAAGACUGUGGGUUCGAGUCCCGUUCGGAACG: no more than 0.5.
As for GUUGCGUUGGCGUAAUGCUAACGCGUCUCCCUCCUAAGGAGAAGACUGCGGGUUCGAGUCCCGAACGGAACG, the yeast fitness is no more than 0.5.
